Screens from PubChem.
Rpn11 inh – Rpn11 (PSMD14) deubiquitinase inhibitors, primary screen, biochemical, fluorescence polarization, uHTS | human 26S proteasome, Ub4-pepOG fluorescence polarization; 20S core pre-blocked with epoxomicin | 26S proteasome non-ATPase regulatory subunit 14 (Homo sapiens), O00487 | 0.59% of 360,000 active | inhibition, % at 20 µM;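 active means inhibition at 20 µM, scaled to each plate's controls, above about 33%, limit read from the data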
TPT1 inh – Candida albicans TPT1 enzyme inhibitors, primary screen, biochemical, fluorescence polarization. inhibition, % at 5 µM. tRNA 2'-phosphotransferase TPT1 (Candida albicans SC5314). recombinant caTPT1, FP RNA substrate dephosphorylation. 0.81% of 300,000 active;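 active means inhibition above the mean of all tested compounds plus 3 SD, set per screening campaign, cut at about 24% in these data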;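 further: plate controls were DMSO alone for no effect and ferristatin control at 100 nM for full effect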
aDG glyco up – activators of alpha-DG glycosylation, primary screen, uHTS, Pro5-aDG cells, AlphaScreen; alpha-DG glycosylation AlphaScreen (IIH6); 0% Pro5, 100% B10-LARGE cell signal; 0.22% of 360,000 active; AID 624168, 2012; activation, % at 10 µM;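 active means activation of at least 8% versus controls, or a plate z-score of at least 8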;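 further: Pro5 are CHO cells carrying HIG-tagged alpha-DG that lacks glycosylation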
HNF4A DNA FP – change in binding of human HNF4A to DNA, primary screen, biochemical, fluorescence polarization, FITC-DNA; Hepatocyte nuclear factor 4-alpha (Homo sapiens), P41235; 1 h; activity change, % at 10 µM; 0.3% of 360,000 active; in the data active means activity change above about 30%, passing the limit was not always enough
Target sequence (P41235 whole entry, looked up): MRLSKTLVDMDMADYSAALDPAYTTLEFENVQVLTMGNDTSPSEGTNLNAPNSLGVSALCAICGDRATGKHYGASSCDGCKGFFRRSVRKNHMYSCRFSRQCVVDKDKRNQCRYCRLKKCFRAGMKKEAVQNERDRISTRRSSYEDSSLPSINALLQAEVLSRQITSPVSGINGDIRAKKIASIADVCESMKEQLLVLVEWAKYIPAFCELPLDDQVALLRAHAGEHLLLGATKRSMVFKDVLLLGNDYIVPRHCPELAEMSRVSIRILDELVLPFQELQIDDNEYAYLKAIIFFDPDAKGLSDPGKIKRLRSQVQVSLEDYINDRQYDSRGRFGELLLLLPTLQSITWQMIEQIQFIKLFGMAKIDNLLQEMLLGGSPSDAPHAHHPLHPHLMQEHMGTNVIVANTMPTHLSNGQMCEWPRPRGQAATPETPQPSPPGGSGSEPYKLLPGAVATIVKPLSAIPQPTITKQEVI
XiGFP reactiv – activators of inactive X chromosome reactivation, primary screen, imaging, XiGFP fibroblasts, GFP high-content imaging, set 2. XiGFP mouse fibroblasts, % GFP-positive cells imaging, 3 d; cells co-treated with 5-aza-dC sensitizer; scaled so ellipticine positive control = 100%. 0.055% of 360,000 active. AID 743238, 2013. activation, % at 7.58 µM;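 active means mean normalized replicate activation at least 10% and every replicate at or above 10%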;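 further: 0% = median of on-plate neutral control wells and 100% = ellipticine 6 µM median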
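Material: XiGFP fibroblasts, SV40-immortalized. Buffer or medium: DMEM plus 5-aza-dC sensitizer. Compound: single concentration per compound, delivered by pin transfer. Times: 3 days compound exposure. Controls: ellipticine 6 µM.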
CSN deneddyl inh – inhibitors of CSN-mediated cullin deneddylation, primary screen, biochemical, fluorescence polarization, uHTS; Purified CSN, SCF-Nedd8-OG deneddylation; inhibition, % at 12.5 µM; 0.38% of 360,000 active; AID 651999, 2013;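 active means pattern-corrected inhibition above about 35%, with an unprinted fluorescence ratio check between 0.5 and 1.5, limit read from the data, passing the limit was not always enough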;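 further: 0% = enzyme with substrate and 100% = substrate without enzyme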
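test system = HEK293T-derived human Csn5 enzyme | amount = 0.24 nM Csn5 enzyme, final concentration | medium = Tris/NaCl/DTT buffer, pH 7.5 | schedule = 90 min reaction at room temperature | signal = FP | evaluation = inhibition of Csn5 cleavage, % | compound dosing = single dose of 12.5 µM compound with 0.25% DMSO | probe or stimulus = 10 nM SCFSkp2-Nedd8OG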
CSN5 deneddyl – Csn5 deneddylation inhibitors, confirmation, biochemical, fluorescence polarization, single concentration, SCF-Nedd8OG substrate; shares compounds with CSN deneddyl inh; Csn5 deneddylation of SCF-Nedd8OG, 90 min; inhibition, % at 16.6 µM; 62% of 540 active; AID 720654, 2013; in the data active means inhibition above about 50%;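 further: 0% = DMSO with enzyme and 100% = no enzyme wells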
MMP2 cntr CSN – MMP-2 protease inhibition counter-screen, confirmation, counter-screen for CSN deneddylation inhibitor project, biochemical, fluorescence, single concentration. 33% of 540 active. inhibition, % at 16.6 µM. shares compounds with CSN deneddyl inh. recombinant MMP-2, FRET substrate fluorescence, 60 min;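 active means corrected plate-normalized z-score of 5 or more, or -5 or less, or inhibition of 15% or more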;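 further: plate controls were DMSO wells with enzyme for no effect and buffer wells lacking MMP-2 for full effect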
Thrombin counter – blocks bovine thrombin in a CSN deneddylation counter-screen. shares compounds with CSN deneddyl inh. bovine thrombin cleavage of Ub4-pepOG, fluorescence polarization. inhibition, % at 16.6 µM. 49% of 540 active;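 active means inhibition at or above a set limit, with a fluorescence interference ratio between 0.5 and a set maximum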
HNF4A confirm – change in HNF4A binding to DNA, retest, confirmation, biochemical, fluorescence polarization, FITC-DNA; 99% of 210 active; shares compounds with HNF4A DNA FP; activity change, % at 12.5 µM; 1 h; call rule not given here
* hit, by the source's call; x = no result given; + = active, no number. A selection: hits, their analogues and other compounds. The true share with any hit is near 1.3%.

SMILES	Rpn11 inh	TPT1 inh	aDG glyco up	HNF4A DNA FP	XiGFP reactiv	CSN deneddyl inh	CSN5 deneddyl	MMP2 cntr CSN	Thrombin counter	others
O=C(N/N=C/c1ccc(-c2cccc([N+](=O)[O-])c2)o1)[C@H]1C[C@@H]1c1ccccc1	7	-2	0	0	0	-1	x	x	x
C[C@H](CO)N1C[C@H](C)[C@H](CN(C)S(=O)(=O)c2ccc(F)cc2)Oc2c(NC(=O)C3CCOCC3)cccc2C1=O	x	x	x	x	1	x	x	x	x
Cc1cccc(NC(=O)CSCC(=O)Nc2ccc(S(=O)(=O)N3CCCC3)cc2)c1	-3	0	0	3	0	0	x	x	x
CN(/C=C/C(=C\C=[N+](C)c1ccccc1)OCCCS(=O)(=O)[O-])c1ccccc1	x	1	0	87*	0	31	x	x	x	HNF4A confirm=106*
N=C1/C(=C\c2ccc(SCc3ccco3)o2)C(=O)N=C2SC=NN12	12	10	1	17	x	105*	60*	3	26*
CN(C)c1ccc(C=NN2C(=O)CSC2=S)c(Cl)c1	x	x	0	87*	0	60*	x	x	x	HNF4A confirm=88*
Nc1cccc2cc(S(=O)(=O)O)ccc12	3	x	0	-27	0	37*	67*	10	-11
N#Cc1c(NC(=O)CSc2ncnc3sccc23)oc(-c2ccco2)c1-c1ccco1	33	23	0	3	x	51*	64*	9	7
CCN(C(=O)COC(=O)/C(C#N)=C/c1ccc(N(C)C)cc1)C1CCS(=O)(=O)C1 (stereo unspecified)	20	x	0	46*	0	10	x	x	x	HNF4A confirm=71*
COC(=O)C[C@H]1CC[C@H]2[C@@H](COc3ccc(NC(=O)c4cccs4)cc3C(=O)N2C)O1	x	x	x	x	0	x	x	x	x
CCCCCCCCCCCCCCCC(O)C(N)CO (stereo unspecified)	28	-2	0	47*	0	53*	-18	1	0
Cc1ccc2c(c1)sc(C)[n+]2CCCS(=O)(=O)[O-]	-1	-1	0	2	0	5	x	x	x
C/C=C/c1ccc([C@@H]2[C@@H](CO)N(C(=O)NCCC)[C@H]2CNC(=O)C2CC2)cc1	x	x	x	x	0	x	x	x	x
COc1ccc(S(=O)(=O)N(C)C[C@H]2OCCCC[C@H](C)Oc3ccc(NC(=O)NC4CCCCC4)cc3C(=O)N([C@H](C)CO)C[C@H]2C)cc1	x	x	x	x	0	x	x	x	x
O=C(N/N=C/c1cccnc1)c1cccc(NC(=O)c2ccc(Cl)cc2)c1	52*	3	0	90*	x	110*	x	x	x	HNF4A confirm=173*
C#CCOCCOCCOCCNc1nc(N2CCN(C(=O)[C@H](CCCCN)n3cc(CN)nn3)CC2)nc(N2CCN(C(=O)[C@H](CCCCN)n3cc([C@@H](N)[C@H](C)CC)nn3)CC2)n1	32	x	0	96*	0	99*	x	x	x	HNF4A confirm=99*
Nc1cc2c(cc1Cl)-c1ccc([N+](=O)[O-])cc1C2=NO	30	x	0	51*	0	19	x	x	x	HNF4A confirm=52*
O=C(Nc1nc(-c2ccco2)c(-c2ccco2)s1)c1ccc(F)cc1F	25	x	1	1	0	45*	103*	1	13
CCC/C(C#Cc1ccc(N(C)C)cc1)=C1/c2ccccc2C(=O)N1c1ccccc1	x	x	0	95	4	53*	+	-59*	-74
Cc1cc(O)ccc1N/C=C/c1onc(C)c1[N+](=O)[O-]	4	5	0	-2	0	1	x	x	x
Cc1ccc(C(=O)N2CCN(c3ccc4c(c3)C3CC4CCN3C(=O)OCc3ccccc3)CC2)cc1 (stereo unspecified)	16	x	0	4	0	-4	x	x	x
COCC#Cc1ccc([C@H]2[C@@H](CO)N3C(=O)CN(C(=O)c4ccncc4)C[C@H]23)cc1	x	x	x	x	0	x	x	x	x
O=C1NC(=Nc2ccc(O)cc2)S/C1=C\C=C\c1ccco1	11	6	0	-1	1	48*	92*	7	-10
CCOc1ccccc1NC=C1C(=O)OC2(CCCCC2)OC1=O	-3	2	0	-1	x	2	x	x	x
C[C@@H]1CN([C@H](C)CO)C(=O)c2cccc(NS(C)(=O)=O)c2O[C@@H]1CN(C)S(C)(=O)=O	x	x	x	x	0	x	x	x	x
SMILES	Rpn11 inh	TPT1 inh	aDG glyco up	HNF4A DNA FP	XiGFP reactiv	CSN deneddyl inh	CSN5 deneddyl	MMP2 cntr CSN	Thrombin counter	others
CC(=O)N1[C@@H]2CN(CC(F)(F)F)C[C@H]1C2c1ccc(Br)cc1 (stereo partly specified)	x	x	x	x	0	x	x	x	x
Cc1nnn(-c2nonc2N)c1C(=O)N/N=C/c1ccccc1O	14	0	0	4	0	44*	-17	23*	-9
CO[C@@H]1CN(C)C(=O)c2cc(NC(=O)Nc3cc(F)ccc3F)ccc2OC[C@H](C)N(C(=O)c2ccccn2)C[C@H]1C	x	x	x	x	0	x	x	x	x
COc1cccc(-c2ccc([C@H]3[C@@H](CO)N4C(=O)CN(C(=O)C5CCC5)C[C@@H]34)cc2)c1	x	x	x	x	0	x	x	x	x
Cc1c(Br)c(=O)oc2c(Br)c(O)c(O)cc12	15	0	0	-42	0	40*	x	11	29*
O=[N+]([O-])c1ccc2c(c1)CNc1ccccc1O2	0	-3	0	1	0	4	x	x	x
C[C@@H]1CCCCO[C@H](CN(C)C(=O)Nc2ccc(F)cc2)[C@@H](C)CN([C@@H](C)CO)C(=O)c2cc(NC(=O)C3CCCCC3)ccc2O1	x	x	x	x	-1	x	x	x	x
Cc1cc(C(=O)O)ccc1N=Cc1c(O)ccc2ccccc12	21	2	0	46*	0	10	x	x	x	HNF4A confirm=70*
